≈ marks a conversion by molar mass, not a printed value.
Columns and labels:
Escherichia coli = assay: Antibacterial activity against Escherichia coli after 24 to 72 hrs by disk diffusion method; assay type: functional
Outline: (§1)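 Paper-disk diffusion on agar plates. Cellulose disks carry crude EtOAc extract of the fungal culture filtrate; the extract is dried, then redissolved in 3 mL EtOAc. Inhibition zone diameters are read after 24-72 h of incubation, with the time depending on the target organism.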

Pseudomonas aeruginosa = assay: Antibacterial activity against Pseudomonas aeruginosa after 24 to 72 hrs by disk diffusion method; assay type: functional; outline: as §1
Staphylococcus aureus [1] = assay: Antibacterial activity against penicillin-resistant Staphylococcus aureus after 24 to 72 hrs by disk diffusion method; assay type: functional
Outline: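 Cellulose-disk agar diffusion; growth medium includes soya phytone 5 g and NaCl 5 g per litre distilled water, pH 7.2, with 1.5% agar, autoclaved 120 °C for 20 min. Inhibition zone diameters read after 24-72 h of incubation, depending on the target organism.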

Staphylococcus aureus [2] = assay: Antibacterial activity against Staphylococcus aureus after 24 to 72 hrs by disk diffusion method; assay type: functional; outline: as §1
Enterococcus faecalis = assay: Antibacterial activity against Streptococcus faecalis after 24 to 72 hrs by disk diffusion method; assay type: functional; outline: as §1
MDA-MB-231 = assay: Cytotoxicity against human MDA-MB-231 cells after 5 days by MTT assay; assay type: functional; settings: MDA-MB-231, 120 h, read-out: LD50 (the source's name)
Outline: (§2)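 Inhibition of tumour cells (human MDA-MB 231 clonogenic cells, human prostatic adenocarcinoma PC3 and murine leukemia L-1210) was read by Mossmann-derived MTT colorimetric method. Taxol and doxorubicin were run as references.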

PC-3 = assay: Cytotoxicity against human PC-3 cells after 5 days by MTT assay; assay type: functional; settings: PC-3, 120 h, read-out: LD50 (the source's name); outline: as §2
L1210 = assay: Cytotoxicity against mouse L1210 cells after 5 days by MTT assay; assay type: functional; settings: L1210, 120 h, read-out: LD50 (the source's name); outline: as §2
Nakaseomyces glabratus = assay: Antifungal activity against Candida glabrata after 24 to 72 hrs by disk diffusion method; assay type: functional
Outline: (§3)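 Yeasts grown on yeast extract 10 g, peptone 20 g and glucose 15 g per litre, pH 6.0, solidified with 1.5% agar and autoclaved 120 °C for 20 min. Cellulose-disk diffusion assay, with inhibition zone diameters recorded after 24-72 h of incubation, depending on the strain.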

Candida tropicalis = assay: Antifungal activity against amphotericin-resistant Candida tropicalis after 24 to 72 hrs by disk diffusion method; assay type: functional; outline: as §3
Cryptococcus neoformans = assay: Antifungal activity against Cryptococcus neoformans 1 after 24 to 72 hrs by disk diffusion method; assay type: functional; outline: as §3
[3] = Cytotoxicity against human MRC5 cells after 5 days by MTT assay; assay type: cell-based; settings: read-out: LD50
Outline: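 Human lung fibroblast MRC5 (nontumor) line in 96-well plates; modified Mossmann MTT colorimetric micromethod; compound tested up to a maximal concentration of 100 µg/mL.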

Molecule	MIC (Escherichia coli)	MIC (Pseudomonas aeruginosa)	MIC (Staphylococcus aureus [1])	MIC (Staphylococcus aureus [2])	MIC (Enterococcus faecalis)	CC50 (MDA-MB-231)	CC50 (PC-3)	CC50 (L1210)	MIC (Nakaseomyces glabratus)	MIC (Candida tropicalis)	MIC (Cryptococcus neoformans)	CC50 at 120 h [3]
CC1(C)S[C@@H]2[C@H](NC(=O)Cc3ccccc3)C(=O)N2[C@H]1C(=O)O [PENICILLIN G]	560 µg/mL (≈ 1670 µM)	560 µg/mL (≈ 1670 µM)	560 µg/mL (≈ 1670 µM)	14 µg/mL (≈ 41.9 µM)	14 µg/mL (≈ 41.9 µM)							
NC[C@H]1O[C@H](O[C@H]2[C@H](O)[C@@H](O[C@H]3O[C@H](CO)[C@@H](O)[C@H](N)[C@H]3O)[C@H](N)C[C@@H]2N)[C@H](O)[C@@H](O)[C@@H]1O [KANAMYCIN]	28 µg/mL (≈ 57.8 µM)	140 µg/mL (≈ 289 µM)	14 µg/mL (≈ 28.9 µM)	140 µg/mL (≈ 289 µM)	560 µg/mL (≈ 1160 µM)							
CC(=O)O[C@H]1C(=O)[C@@]2(C)[C@H]([C@H](OC(=O)c3ccccc3)[C@]3(O)C[C@H](OC(=O)[C@H](O)[C@@H](NC(=O)c4ccccc4)c4ccccc4)C(C)=C1C3(C)C)[C@]1(OC(C)=O)CO[C@@H]1C[C@@H]2O [PACLITAXEL]						0.003 µg/mL (≈ 0.00351 µM)	0.0027 µg/mL (≈ 0.00316 µM)	0.014 µg/mL (≈ 0.0164 µM)				
C=C1OC(=O)[C@]2(C1=O)[C@H](C)C=CC(=O)[C@H]2O [MYCOSPORULONE]	14 µg/mL (≈ 63 µM)	14 µg/mL (≈ 63 µM)	14 µg/mL (≈ 63 µM)	420 µg/mL (≈ 1890 µM)	280 µg/mL (≈ 1260 µM)	7.7 µg/mL (≈ 34.7 µM)	2.6 µg/mL (≈ 11.7 µM)	0.3 µg/mL (≈ 1.35 µM)	420 µg/mL (≈ 1890 µM)	14 µg/mL (≈ 63 µM)	280 µg/mL (≈ 1260 µM)	> 100 µg/mL
COc1cccc2c1C(=O)c1c(O)c3c(c(O)c1C2=O)C[C@@](O)(C(=O)CO)C[C@@H]3O[C@H]1C[C@H](N)[C@H](O)[C@H](C)O1 [DOXORUBICIN]						0.09 µg/mL (≈ 0.166 µM)	0.19 µg/mL (≈ 0.35 µM)	0.02 µg/mL (≈ 0.0368 µM)				
NYSTATIN									28 µg/mL	14 µg/mL	14 µg/mL	
CN[C@@H]1[C@H](O[C@H]2[C@H](O[C@H]3[C@H](O)[C@@H](O)[C@H](N=C(N)N)[C@@H](O)[C@@H]3N=C(N)N)O[C@@H](C)[C@]2(O)C=O)O[C@@H](CO)[C@H](O)[C@H]1O [STREPTOMYCIN]	28 µg/mL (≈ 48.1 µM)	140 µg/mL (≈ 241 µM)	14 µg/mL (≈ 24.1 µM)	420 µg/mL (≈ 722 µM)	420 µg/mL (≈ 722 µM)							
CC(=O)N1CCN(c2ccc(OCC3COC(Cn4ccnc4)(c4ccc(Cl)cc4Cl)O3)cc2)CC1 (configuration not stated) [KETOCONAZOLE]									14 µg/mL (≈ 26.3 µM)	140 µg/mL (≈ 263 µM)	56 µg/mL (≈ 105 µM)	
C[C@@H]1[C@H](O)[C@@H](C)/C=C/C=C/C=C/C=C/C=C/C=C/C=C/[C@H](O[C@@H]2O[C@H](C)[C@@H](O)[C@H](N)[C@@H]2O)C[C@@H]2O[C@](O)(C[C@@H](O)C[C@@H](O)[C@H](O)CC[C@@H](O)C[C@@H](O)CC(=O)O[C@H]1C)C[C@H](O)[C@H]2C(=O)O [AMPHOTERICIN B]									140 µg/mL (≈ 152 µM)	> 560 µg/mL	140 µg/mL (≈ 152 µM)	

— ChEMBL document CHEMBL1144104, “Antimicrobial and antitumor activities of mycosporulone” (J Nat Prod, 1999)
